rRNA inh HTS: selective bacterial rRNA inhibition in E. coli; AID 720706; GFP signal change (wild-type ribosome), % (no concentration beside the values); E. coli WT GFP vs humanized-ribosome RFP mutants, fluorescence, 24 h; hits give low values; DMSO median 0, no signal -100; hit rate 1.6% among 350,000;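 active = significant combined selectivity score with lowered wild-type GFP, culture density cut under 30%, mutant RFP and density less affected; inactive = any of these conditions unmet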
RAD54 inh: inhibitors of human RAD54 branch migration. hit rate 0.14% among 360,000. inhibition, % at 10.4 µM. RAD54 Holliday junction branch migration, FAM/BHQ fluorescence;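 active = mean normalized replicate activity at least 40 and at least half of replicates scoring 40 or more; inconclusive = only one of the two criteria met; inactive = mean below 40 and under half of replicates reaching 40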;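 note: 0% = median of neutral control wells and 100% = median of positive control wells; inhibitors cause a drop in the FAM fluorescence signal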
RAD52 anneal inh: inhibitors of human RAD52 DNA annealing; P43351; inhibition, % at 18.7 µM; recombinant RAD52 DNA annealing, FRET fluorescence; hit rate 0.46% among 360,000; AID 651710;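 active = every replicate showing at least 50% inhibition; inconclusive = mean inhibition at least 50% but not in every replicate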
E-selectin induc: E-selectin induction on HUVECs | P16581 | HUVEC E-selectin immunofluorescence imaging; normalized: neutral wells 0, TNF-alpha wells 100 | activation, % at 7.58 µM | hit rate 0.37% among 260,000 | AID 686992;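 active = mean E-selectin-positive cell signal at least 10% of the positive control, reached in at least 60% of replicates, without over 20% cell loss; inconclusive = no rule given, readout overlaps actives, possibly toxicity-flagged; inactive = the rest, including those meeting only one limit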
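material = human umbilical vein endothelial cells (HUVEC), E-selectin induction | quantity = 3,000 cells/well | medium = EGM-2 growth medium on 0.1% gelatin-coated wells | technique = immunofluorescence imaging | read-out basis = % PE-positive cells | control set = TNF-alpha positive control, DMSO neutral control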
GSIS activator: primary screen for activators of insulin secretion dependent on glucose, INS-1E cells, GLuc reporter luminescence; INS-1E GLuc reporter insulin secretion, 2-3 h; activation, % at 16.6 µM; hit rate 0.61% among 370,000; AID 743287;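 active = lowest replicate activation of at least 40%, so every replicate reaches that level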;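 note: 0% = median of neutral control wells and 100% = median of IBMX positive control wells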
MLL AF4-AF9 inh: MLL-AF4/AF9 protein interaction inhibition; P42568; AlphaScreen, biotin-AF4 peptide binding to FLAG-AF9; inhibition, % at 10 µM; hit rate 0.47% among 350,000; AID 651704;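 active = every replicate reaching a set inhibition limit, whatever the replicate mean, cut at about 25% in these data; inconclusive = mean inhibition reaches that limit but some replicates miss it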;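 note: 0% = plate neutral control median and 100% = total signal loss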
Target sequence (P42568 whole entry, looked up): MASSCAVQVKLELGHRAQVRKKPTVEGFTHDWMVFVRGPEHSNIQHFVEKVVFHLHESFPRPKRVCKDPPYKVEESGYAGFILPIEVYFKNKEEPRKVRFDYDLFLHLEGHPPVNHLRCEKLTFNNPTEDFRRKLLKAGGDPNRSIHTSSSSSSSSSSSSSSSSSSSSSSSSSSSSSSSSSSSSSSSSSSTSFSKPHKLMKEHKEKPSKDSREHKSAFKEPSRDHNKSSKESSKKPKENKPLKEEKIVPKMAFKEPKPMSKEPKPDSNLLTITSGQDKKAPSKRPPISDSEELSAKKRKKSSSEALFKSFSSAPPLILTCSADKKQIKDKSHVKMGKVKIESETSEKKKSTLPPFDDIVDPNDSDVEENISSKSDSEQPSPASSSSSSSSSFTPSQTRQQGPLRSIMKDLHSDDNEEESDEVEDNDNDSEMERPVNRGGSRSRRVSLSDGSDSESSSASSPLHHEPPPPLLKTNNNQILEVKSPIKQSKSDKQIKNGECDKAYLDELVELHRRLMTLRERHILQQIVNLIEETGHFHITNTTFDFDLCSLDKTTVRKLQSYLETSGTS
AID977621: wild-type E. coli growth inhibition versus H69 humanized strain – H69 mutant RFP, wild-type GFP, cherry-pick, dose response. activity change, negative = inhibition at 50 µM. AID 977621. fluorescence, 24 h. shares compounds with rRNA inh HTS. 1,900 tested, under 10 active;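 active = Wild-type ribosome reporter drop at least double the humanized mutant ribosome reporter drop, growth loss under a set limit; inconclusive = no clear call, values can overlap the other calls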;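 note: wild-type GFP and H69 mutant RFP strains grown together 50/50 in each well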
AID977628: E. coli growth inhibition, wild-type GFP versus h24 humanized RFP strain, dose response, h24 mutant RFP vs wild-type GFP, cherry-pick; shares compounds with rRNA inh HTS; E. coli WT GFP strain growth, fluorescence, 24 h; activity change, negative = inhibition at 50 µM; 1,900 tested, under 10 active; AID 977628;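 active = compound lowering the normal-ribosome reporter at least twice as much as the humanized-ribosome reporter, growth loss under a set limit; inconclusive = no clear call, values can overlap the other calls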;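 note: wild-type GFP and h24 humanized RFP strains co-cultured 1 to 1 per well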
Numbers without * were called inactive; ! = repeats disagree. An excerpt weighted towards active compounds, which were near 2.6% of everything screened.

Screening O=C(Nc1cccc(Cl)c1)N1C[C@H]2[C@@H](c3ccccc31)[C@@H](CO)N2C(=O)c1ccncc1 returned rRNA inh HTS -23*, RAD54 inh -6, RAD52 anneal inh -9, E-selectin induc 0, GSIS activator -8, MLL AF4-AF9 inh 1 and AID977628 inconclusive.
`CCOC(=O)c1c(N)sc2c(OCC)c(Br)ccc12` gave rRNA inh HTS -55, RAD54 inh 4, RAD52 anneal inh -6, GSIS activator -8 and MLL AF4-AF9 inh -31.
`Cc1ccc(NC(=O)CCCSc2ccccc2)cc1S(=O)(=O)N1CCOCC1` gave rRNA inh HTS -24*, RAD54 inh -14, RAD52 anneal inh -20, E-selectin induc 2, GSIS activator -37, MLL AF4-AF9 inh -1 and AID977621 -19.
For COc1cc2c(c(OC)c1OC)C(c1ccc3c(c1)OCO3)CC(=O)O2 (stereo unspecified) the results were rRNA inh HTS -20*, RAD54 inh 1, RAD52 anneal inh 1, E-selectin induc -7, GSIS activator 12, MLL AF4-AF9 inh 2, AID977621 -20 and AID977628 -8.5.
Screening CNc1nc(Sc2cccc(C(F)(F)F)c2)cc(C(F)(F)F)n1 returned rRNA inh HTS -2, RAD54 inh -2, RAD52 anneal inh -8 and GSIS activator 11.
`COc1ccc(Cn2ccnc2)cc1Br` gave RAD54 inh 5.
`N#Cc1cc(Cl)c(N2CCOCC2)cc1C#N` gave RAD54 inh 6.
`Cc1ccc(Cc2c(-c3ccc(C#N)cc3)nc3ccc(Br)cn23)cc1` gave rRNA inh HTS -28*, RAD54 inh -6, RAD52 anneal inh -38, GSIS activator -27, MLL AF4-AF9 inh 3, AID977621 9 and AID977628 2.9.
`O=C(O)c1cccnc1SCc1ccccc1Cl` gave rRNA inh HTS -22*, RAD54 inh -7, RAD52 anneal inh -12, E-selectin induc 5, GSIS activator -28, MLL AF4-AF9 inh -1 and AID977621 -9.8.
For Cc1ccc(C2CC(=O)C=C(NCC(C)C)C2)cc1 (stereo unspecified) the results were rRNA inh HTS 5, RAD54 inh 4, RAD52 anneal inh -2, E-selectin induc -3, GSIS activator -7 and MLL AF4-AF9 inh 2.
C[C@@H]1CCCCO[C@H](CN(C)C(=O)CCCN(C)C)[C@@H](C)CN([C@H](C)CO)C(=O)c2cc(NC(=O)Nc3cccc4ccccc34)ccc2O1 was read as rRNA inh HTS -1, RAD54 inh 10, RAD52 anneal inh 9, E-selectin induc 0, GSIS activator 26, MLL AF4-AF9 inh -1, AID977621 inconclusive and AID977628 8.2.
CN(CC(=O)Nc1ccc(F)cc1)CC(=O)N1CCc2ccccc21 was read as rRNA inh HTS -7, RAD54 inh 0, RAD52 anneal inh -16, E-selectin induc 3, GSIS activator 1 and MLL AF4-AF9 inh -2.
Screening CN(c1ccccc1)c1nc(N)c([N+](=O)[O-])c(N2CCCCC2)n1 returned rRNA inh HTS -25, RAD52 anneal inh -3, E-selectin induc 1, GSIS activator -1 and MLL AF4-AF9 inh 10.
Screening COC(=O)c1cc(S(=O)(=O)NCc2ccc3c(c2)OCO3)cn1C returned rRNA inh HTS -13*, RAD54 inh 2, RAD52 anneal inh -5, MLL AF4-AF9 inh -1, AID977621 -4.9 and AID977628 -6.9.
Screening CCN(CC)c1ccc(C(=O)O)cc1 returned rRNA inh HTS 0, RAD52 anneal inh -10, GSIS activator -2 and MLL AF4-AF9 inh -1.
C[C@H]1CN(C)C(=O)c2cc(NS(C)(=O)=O)ccc2O[C@@H]1CN(C)S(C)(=O)=O was read as rRNA inh HTS -1 and GSIS activator -3.
For C/C(=C\c1ccco1)C1C(C#N)=C(N)Oc2n[nH]c(-c3ccccc3)c21 (stereo unspecified) the results were RAD54 inh 5.
For Cc1nn(CC(=O)OCCOc2ccc(Br)cc2)c(C)c1[N+](=O)[O-] the results were rRNA inh HTS -25*, RAD52 anneal inh -19, E-selectin induc 0, GSIS activator -20, MLL AF4-AF9 inh -1, AID977621 -12 and AID977628 inconclusive.
CC1(C)CC(=O)c2cnc(N3CCc4ccccc43)nc2C1 was read as rRNA inh HTS -34*, RAD52 anneal inh -13, E-selectin induc 4, GSIS activator 20, MLL AF4-AF9 inh -10 and AID977621 -2.7.
`Cc1noc(C)c1NC(=O)Nc1ccc2c(c1)CC(=O)N([C@@H](C)CO)C[C@H](C)[C@@H](CN(C)Cc1ccc(-c3ccccc3)cc1)O2` gave rRNA inh HTS 0, RAD52 anneal inh 15, E-selectin induc 4, GSIS activator -11 and MLL AF4-AF9 inh 0.
CNC(=O)c1sc(-c2ccccn2)nc1C was read as rRNA inh HTS -23*, RAD52 anneal inh -16, E-selectin induc -4, GSIS activator 3, MLL AF4-AF9 inh -1, AID977621 -21 and AID977628 -7.1.
Screening O=C(CC1C(=O)N(c2ccc(Cl)cc2)C(=S)N1CCc1ccncc1)Nc1ccc(F)cc1 (stereo unspecified) returned rRNA inh HTS -21*, RAD54 inh -9, RAD52 anneal inh -9, GSIS activator -50, MLL AF4-AF9 inh -37 and AID977621 -6.7.
CC(=O)OC(COc1cccc(C)c1)Cn1cnc2ccccc21 (stereo unspecified) was read as rRNA inh HTS -37*, RAD52 anneal inh -18, E-selectin induc 10, GSIS activator -31, MLL AF4-AF9 inh 0, AID977621 -14 and AID977628 inconclusive.

High-throughput results as filed in PubChem.
